We go through three compounds from PMC7851350 (Neoplasia (New York, N.Y.), 2021).

pKd: −log10 of the molar value.

For series [1], the target named is murine PD-L1 protein (Mus musculus, UniProt Q9EP73). Put plainly: SPR binding affinity to murine PD-L1. Summed up: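 SPR running buffer was 1.05× PBS (pH 7.4) with 5% DMSO, at 25°C and 30 µL/min. DMSO solvent correction used 8 standards (4.5–5.8%). Test compound (10 mM DMSO stock) was diluted to 100–3.125 µM plus a 0 µM blank. Each cycle had 90 s injection, 120 s dissociation and 30 s buffer carryover check. Kd came from a global steady-state fit.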
Sequence of murine PD-L1 protein (Q9EP73 19-290): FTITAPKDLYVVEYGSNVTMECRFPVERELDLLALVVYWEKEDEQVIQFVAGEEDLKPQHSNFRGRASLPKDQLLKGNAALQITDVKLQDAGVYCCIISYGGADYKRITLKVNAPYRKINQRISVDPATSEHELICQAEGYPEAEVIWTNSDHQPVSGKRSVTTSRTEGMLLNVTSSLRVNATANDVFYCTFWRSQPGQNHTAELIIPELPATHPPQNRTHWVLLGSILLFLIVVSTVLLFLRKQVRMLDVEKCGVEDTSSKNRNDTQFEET
(In SPR one partner is held on a chip, and binding of the other changes the refractive index at the surface.)

The subject of series [2] is Jurkat cells. Put plainly: Cell toxicity on Jurkat cells during flow cytometric experiments. It is filed as cell-based. As to conditions: concentration up to 50 μM. In general terms: In flow cytometry, cells or beads pass a laser one at a time.
Series [3] has as its system CD4+ T cells cocultured with NCI-H1975 cells. Put plainly: T cell response assay, CD4+ T cells cocultured with NCI-H1975 cells. It is filed as cell-based, human. As to conditions: 48 h coculture, ELISA. Summed up: (§1)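 Human CD4⁺ T blasts were expanded ~7 d with IL-2 (100 IU/mL) and CD3/CD28 beads (1:1), then frozen. Target cells (NCI-H1975, HEK293T-hPD-L1 or PD-L1-negative HEK293T; 10,000/well) adhered for 24 h. T cells (2 × 10⁴; E:T 2:1) were added with or without test compound or atezolizumab in complete RPMI-1640 for 48 h at 37°C, 5% CO₂. Supernatant IFN-γ and TNF-α were measured by ELISA.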
(In general: An ELISA detects its analyte on a solid surface through an enzyme-linked reagent.)

For series [4], the system named is CD4+ T cells cocultured with hPD-L1 overexpressed HEK293T cells. Put plainly: T cell response assay, CD4+ T cells cocultured with HEK293T-hPD-L1 cells. It is filed as cell-based, human. The conditions noted are these: 48 h coculture. Summed up: as §1
Series [5] relates to CD4+ T cells cultured alone. Briefly: T cell response assay, prestimulated T cells cultured alone. The class given is cell-based, human. The conditions noted are these: T-lymphocytes cultured alone, 48 h. Summed up: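 Prestimulated human CD4⁺ T cells (IL-2 100 IU/mL, CD3/CD28 beads 1:1, ~7 d expansion) were cultured alone (2 × 10⁴) with or without test compound for 48 h at 37°C, 5% CO₂. Supernatant IFN-γ and TNF-α were measured by ELISA.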

For series [6], the system named is CD4+ T cells cocultured with PD-L1-negative HEK293T cells. The class given is cell-based, human. As to conditions: coculture with PD-L1-negative HEK293T cells, 48 h. Summed up:
as §1

Series [7] has as its system B16F10-hPD-L1 tumor. Put plainly: Antitumor efficacy in B16F10-hPD-L1 tumor-bearing C57BL/6 mice. It is filed as in vivo.
Series [8] has as its system MC38 tumor. Briefly: Antitumor efficacy in MC38 colon tumor-bearing mice. The class given is in vivo, C57BL/6 mice. Summed up:
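Mice were female C57BL/6, 5–6 wk old. MC38 cells (3 × 10⁶) were injected s.c. into the right abdomen; mice were randomised at 50–70 mm³. Test compound (10 or 15 mg/kg) was given i.p. every 2 d in saline with 8% ethanol and 8% glycerin. Atezolizumab (10 mg/kg) was given i.v. every 3 d. Calipers were read every 2 d; volume = 1/2 × L × W². Mice were sacrificed after 7 doses. Body weight was followed; growth inhibition was computed against vehicle and predose volumes.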

Series [9] is classed as in vivo, mice. Summed up:
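Female C57BL/6 mice bearing subcutaneous B16F10-hPD-L1 tumours were randomised and dosed daily for 1 wk with vehicle, 15 mg/kg or 50 mg/kg test compound. On day 7 after the first dose, serum GOT, GPT, ALP and ALB were measured on an automatic dry-type biochemical analyser. Deaths and toxic effects were recorded during the study.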

Series [10] can be described thus: Stability assay in human blood plasma. The class given is in vitro ADME. Summed up: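 Test compound at 2 µM was incubated in human plasma at 37°C. Duplicate samples were taken at 0, 10, 30, 60 and 120 min. Reactions were stopped with 50% ACN/MeOH containing tolbutamide and labetalol (200 ng/mL each).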
The subject of series [11] is splenic lymphocytes. The class given is in vivo, mice. As to conditions: 15 mg/kg, vs vehicle. Summed up: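 B16F10-hPD-L1 (5 × 10⁶ s.c.) mice received 15 mg/kg test compound i.p. every 2 d or vehicle. Spleens were taken at day 24, meshed through 70 µm, ACK-lysed, and 1 × 10⁶ cells were stained for CD3, CD4, CD8 and perforin. For intracellular cytokines, 2 × 10⁶ cells were stimulated with activation cocktail (1:500) plus brefeldin A (1:1000) for 3–4 h at 37°C, then stained for CD3, CD4, IFN-γ and TNF-α. Data are mean ± SEM; unpaired t test.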

Series [12] has as its system spleen T lymphocyte markers. Put plainly: Immunohistochemistry of spleen from treated tumor-bearing mice. The class given is in vivo. The conditions noted are these: IHC, 15 mg/kg, vs vehicle. Summed up: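 Spleens came from tumour-bearing mice treated with 15 mg/kg test compound or vehicle. Sections (4 µm) of 4% PFA-fixed, paraffin-embedded tissue were stained overnight at 4°C with anti-CD4, CD8 and FoxP3. HRP secondary was applied for 30 min, then DAB. Positive particles were counted per field (n = 5); mean ± SEM, unpaired t test.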

The test system of series [13] is tumor-infiltrating lymphocytes (TILs). Put plainly: Flow cytometry of tumor-infiltrating lymphocytes from B16F10-hPD-L1 tumors. The class given is in vivo, mice. The conditions noted are these: 15 mg/kg. Summed up: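 Tumours from B16F10-hPD-L1 mice treated with 15 mg/kg test compound or vehicle were minced and digested for 45 min at 37°C in collagenase IV (200 U/mL) plus DNase I (40 U/mL). They were then treated with EDTA for 5 min at 37°C and strained at 70 µm. Cells were stained for CD3, CD4, CD8, perforin and granzyme B and analysed by flow cytometry; mean ± SEM, unpaired t test.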

For series [14], the system named is B16F10-hPD-L1 tumor tissue. Briefly: Immunohistochemistry of B16F10-hPD-L1 tumor tissue. As to conditions: IHC, 15 mg/kg, vs vehicle. It is filed as in vivo, mice. Summed up:
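Tumours came from B16F10-hPD-L1-bearing C57BL/6 mice given 15 mg/kg test compound or vehicle. Sections (4 µm) of 4% PFA-fixed, paraffin-embedded tissue were incubated with anti-FoxP3, anti-CD4 and anti-CD8 overnight at 4°C. HRP secondary was applied for 30 min, followed by DAB. Positive particles were counted per field.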

For series [15], the system named is B16F10-hPD-L1 tumor tissue. Briefly: RNA-seq of B16F10-hPD-L1 tumor tissue. The conditions noted are these: 15 mg/kg vs vehicle. The class given is in vivo, mice.
Series [16] has as its system PD-L1. The conditions noted are these: cited from earlier work.
The test system of series [17] is post-treatment tumors. The conditions noted are these: responders; cited from earlier work.
The mark [18] stands for this setting: 15 and 50 mg/kg daily, day 7, vs control.
Where [19] appears, read: flow cytometry and IHC, vs vehicle.

For the compound `NC(=O)c1ccccc1NC(=O)c1ccc(-c2ccccc2)cc1` [APBC, N-[2-(aminocarbonyl)phenyl][1,1′-biphenyl]-4-carboxamide], in series [1], the pKd was under 4.00. The cell toxicity result in series [2] is given as “not observed”. Further, in series [3], the IFN-γ level entry is “dose dependent increase” and the TNF-α level entry is “dose dependent increase”. Moreover, in series [4] (10 µM), the TNF-α level increase turned out to be 41.8%. Moreover, the TNF-α production increase in series [4] (50 μM) is 86.6%. In addition, the “IFN-γ and TNF-α production” value in series [5] was “did not significantly affect”. Moreover, the “IFN-γ and TNF-α production” value in [6] is recorded as “did not significantly affect”. The compound further yielded a tumor growth inhibition in series [7] (10 mg/kg intraperitoneal every 2 d, 8 treatments) of 62.1%. The “treated animals almost tumor free” value in series [7] (15 mg/kg intraperitoneal every 2 d) is listed as 4 of 10. The tumor growth inhibition in series [7] (15 mg/kg intraperitoneal every 2 d, 8 treatments) was 82.2%. In addition, the “spleen (splenomegaly / spleen weight)” value in series [7] (day 24 after tumor inoculation, vs vehicle group with splenomegaly) was “normal spleens”. For the same compound, the “growth of colon tumors” value in [8] (10 mg/kg, after 7 times of treatment) is given as “inhibited significantly”. Besides, the “effect on body weight” value in [8] (during the treatment period) is reported as “no significant effect”. Moreover, in series [9] (1-wk, daily up to 50 mg/kg), the drug-related deaths entry is “no drug-related deaths”, the drug-related toxic effects result is listed as “no drug-related toxic effects observed” and the tolerability entry is “well tolerated”. In addition, in series [9] (setting [18]), the “serum level of ALB” value was “no significant changes” and the “serum level of ALP” value is “no significant changes”. Also, in series [9] (daily, up to 50 mg/kg, day 7), the “serum level of GOT” value was “tendency to considerable decrease” and the “serum level of GPT” value is on record as “tendency to considerable decrease”. For the same compound, the “toxicity in murine models” value in [9] (up to 50 mg/kg) is reported as “no observable toxicity”. In [10], the blood plasma stability entry is “relatively good”. Further, in series [11] (P < 0.001), the “percentage of CD3+ CD4+ T lymphocytes in the spleen” value is given as “significantly increased”, the “percentage of CD3+ CD8+ T lymphocytes in the spleen” value was “significantly increased” and the “percentage of CD3+ T lymphocytes in the spleen” value is listed as “significantly increased”. Besides, in series [11] (spleen), the “percentage of IFN-γ producing CD4+ T cells” value is listed as “extremely significant increase” and the “percentage of TNF-α producing CD4+ T cells” value is “extremely significant increase”. In addition, in series [11] (spleen, P< 0.01), the “perforin production from CD3+ cells” value is listed as “significantly increased”. For the same compound, in [12], the “density of CD4+ T lymphocytes in the spleen” value was “considerably higher density”, the “density of CD8+ T lymphocytes in the spleen” value is given as “considerably higher density” and the “expression of FoxP3 in the spleen” value was “no significant changes”. Also, in series [13] (TILs, vs controls), the “GzmB expression in CD3+ T cells of tumors” value was “markedly elevated” and the “perforin expression in CD3+ T cells of tumors” value is listed as “markedly elevated”. Further, in [13] (setting [19]), the “CD4+ T-cell population in tumors” value was “significantly increased” and the “CD8+ T-cell population in tumors” value is on record as “significantly increased”. The “FoxP3 expression levels within tumors” value in [14] is “did not significantly change”. Also, in series [15] (CIBERSORTx, P< 0.05), the “infiltration of CD8+ T cells in the tumor” value is “significant higher infiltration”. Moreover, in series [15] (GSEA), the “immune pathways (antigen processing and presentation, T-cell receptor signaling, TNF signaling, Th1 and Th2 cell differentiation)” value was “markedly upregulated”; the “pathways related to Glycolysis or MAPK signaling pathway” value was “markedly downregulated”.
Regarding `C[C@@H](O)[C@H](NC(=O)N[C@@H](CC(N)=O)c1nc([C@@H](N)CO)no1)C(=O)O` [CA-170], in series [16], the “direct binding to PD-L1” value is on record as “no direct binding”.
For “Atezolizumab: anti-PD-L1 antibody, positive control [reference compound]”, the tumor growth inhibition in series [7] (10 mg/kg tail vein injection every 3 d) was found to be 66.1%. In addition, the “cytokines production such as IFN-γ and TNF-α” value in [17] is recorded as “increased”.

As usually defined, the pKd is the negative decadic logarithm of the Kd, by convention in mol/L.
